Assay results published in publication PMC10464600 (ACS chemical biology, 2022).
Values belong to the compound of their own block, whether it stands above or below them.

Tests used:
[1] = Photophysical properties; assay type: physicochemical
In short: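 Samples were diluted to 1 μM and scanned on a photon-counting fluorometer in a 10 x 4 mm cuvette at 25 °C, with excitation/emission spectra recorded in triplicate. Quantum yield was taken relative to a reference fluorophore standard. Extinction coefficient came from absorbance spectra (10 mm pathlength) at 10, 8, 6, 4 and 2 μM dilutions.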

[2] = tested on: 1483 HNSCC cells; experiment: Cell imaging assay, fluorescence microscopy; assay type: cell-based
In short: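 1483 HNSCC cells in HBSS/Tyrode's, grown to 50% confluency, given 200 nM probe for 0.25 h at 37 °C, washed three times, imaged (propidium iodide filter, 0.5 s exposure, gain 2) at 0.5 and 3 h post-addition. Intensity read at 586/607 nm. Triplicates; Welch-corrected unpaired t test, error as standard error.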

[3] = tested on: ROS in carrageenan-induced inflamed footpad; experiment: Chemiluminescence imaging of ROS in carrageenan-induced footpad inflammation; assay type: in vivo, C57BL/6 mice; conditions: luminol 5 mg/kg i.v.
[4] = biological target: T1, mCOX-2 (Mus musculus, UniProt Q05769); experiment: Purified COX-2 isozyme inhibition, TLC assay with [1-14C]arachidonic acid; assay type: biochemical; conditions: read-out: IC50, inhibition of COX-2, 14C-arachidonic acid substrate
T1 sequence (Q05769 18-604): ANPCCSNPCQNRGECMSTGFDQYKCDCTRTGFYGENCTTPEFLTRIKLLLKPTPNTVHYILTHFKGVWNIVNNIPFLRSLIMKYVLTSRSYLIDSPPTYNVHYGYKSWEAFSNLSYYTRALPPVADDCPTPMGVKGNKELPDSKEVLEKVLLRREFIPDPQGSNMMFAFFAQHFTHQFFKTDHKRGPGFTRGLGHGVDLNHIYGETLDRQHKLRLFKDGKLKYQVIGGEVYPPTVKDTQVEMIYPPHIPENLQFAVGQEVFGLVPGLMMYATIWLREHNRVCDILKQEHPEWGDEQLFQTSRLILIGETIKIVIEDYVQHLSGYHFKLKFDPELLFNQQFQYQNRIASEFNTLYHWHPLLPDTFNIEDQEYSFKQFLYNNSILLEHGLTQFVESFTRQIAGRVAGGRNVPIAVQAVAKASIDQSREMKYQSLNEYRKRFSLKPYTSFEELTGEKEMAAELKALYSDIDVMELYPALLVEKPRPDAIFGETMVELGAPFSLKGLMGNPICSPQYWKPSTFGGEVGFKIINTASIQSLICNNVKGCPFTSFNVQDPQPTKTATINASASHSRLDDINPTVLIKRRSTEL

[5] = tested on: COX-2 and ROS in carrageenan-induced inflamed footpad; experiment: Fluorescence imaging of carrageenan-induced footpad inflammation; assay type: in vivo, C57BL/6 mice
[6] = In vivo pharmacokinetic assay, plasma concentration by LC-MS; conditions: CD-1 mice, 10 mg/kg i.p.
[7] = biological target: T2, COX-2 in 1483 HNSCC cells (Homo sapiens, UniProt P35354); experiment: Cell-based COX-2 inhibition assay in intact 1483 HNSCC cells; conditions: read-out: IC50, cellular COX-2 inhibition
T2 sequence (P35354 18-604): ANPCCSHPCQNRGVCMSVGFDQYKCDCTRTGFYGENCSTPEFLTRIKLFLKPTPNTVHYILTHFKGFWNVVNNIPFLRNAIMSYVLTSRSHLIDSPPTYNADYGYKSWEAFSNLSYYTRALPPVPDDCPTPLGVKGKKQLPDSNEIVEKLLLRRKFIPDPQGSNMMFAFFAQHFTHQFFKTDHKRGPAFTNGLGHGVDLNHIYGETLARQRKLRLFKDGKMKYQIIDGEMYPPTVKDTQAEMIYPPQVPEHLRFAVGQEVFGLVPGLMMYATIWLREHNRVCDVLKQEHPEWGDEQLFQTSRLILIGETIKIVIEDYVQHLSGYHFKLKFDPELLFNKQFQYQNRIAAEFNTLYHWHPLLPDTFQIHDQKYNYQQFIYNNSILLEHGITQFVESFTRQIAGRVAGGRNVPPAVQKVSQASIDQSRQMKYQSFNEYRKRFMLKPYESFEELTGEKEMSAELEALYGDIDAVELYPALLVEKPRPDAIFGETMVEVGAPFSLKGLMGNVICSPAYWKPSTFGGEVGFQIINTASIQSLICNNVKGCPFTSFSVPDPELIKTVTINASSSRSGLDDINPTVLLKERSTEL

[8] = 200 nM, 1483 HNSCC cells, after washout

extinction coefficient (ε) ([1]; at 579 nm): 45 mM⁻¹ cm⁻¹
quantum yield (Φfl) ([1]; at 602 nm, FA used as standard for comparison): 0.93
Compound: COc1ccc2c(c1)c(CC(=O)NCCCCNC(=O)c1ccc(C3=c4cc5c6c(c4Oc4c3cc3c7c4CCCN7CCC3)CCC[N+]=6CCC5)c(C(=O)O)c1)c(C)n2C(=O)c1ccc(Cl)cc1 [FA, fluorocoxib A, reference compound]

IC50 [4]: 330 nM
extinction coefficient (ε) ([1]; at 586 nm): < 0.4 mM⁻¹ cm⁻¹
quantum yield (Φfl) ([1]; at 607 nm): < 0.19
plasma half-life [6]: exceeds 24 h
IC50 [7]: 280 nM
Compound: fluorocoxib Q [FQ]
cell fluorescence at 0.5 h post-addition [2, 8]: low fluorescence intensity
cell fluorescence at 3 h post-addition [2, 8]: strong fluorescence
fold increase in fluorescence, inflamed over non-inflamed footpads ([5]; 5 mg/kg i.p., imaging 24 h post-injection, average): 9 fold
fluorescence in inflamed footpad (mean ± sd) ([5]; 5 mg/kg i.p., imaging 24 h post-injection, n = 8, p < 0.001): 7.84x10^8 ± 1.25x10^8
background signal in non-inflamed footpad ([5]; wild-type C57BL/6 mice, FQ versus CF3-FA): extremely low background signal

IC50 [4]: 240 nM
extinction coefficient (ε) ([1]; at 586 nm): 44 mM⁻¹ cm⁻¹
quantum yield (Φfl) ([1]; at 607 nm): 0.90
IC50 [7]: 260 nM
Compound: fluorocoxib Q-H [FQ-H]
fluorescence labeling of 1483 HNSCC cells ([2]; fluorocoxib Q-H alone, after repetitive washing): strong perinuclear fluorescence

Continued, compound first:

Compound: Cc1ccc(-c2cc(C(F)(F)F)nn2-c2ccc(S(N)(=O)=O)cc2)cc1 [celecoxib, reference compound]
effect of preincubation on fluorocoxib Q-H labeling of 1483 HNSCC cells ([2]; pretreatment before fluorocoxib Q-H): blocked

Compound: Nc1cccc2c(=O)[nH][nH]c(=O)c12 [luminol]
fold luminescence, inflamed versus control footpads [3]: 12 fold
chemiluminescence emission in inflamed footpads (mean ± sd) ([3]; 6 h after carrageenan, n = 8, p < 0.0004): 1251.5 ± 94.9
